The target of data set [1] is T1, Proprotein convertase subtilisin/kexin type 6 (Homo sapiens, UniProt P29122).
T1 sequence (P29122 whole entry): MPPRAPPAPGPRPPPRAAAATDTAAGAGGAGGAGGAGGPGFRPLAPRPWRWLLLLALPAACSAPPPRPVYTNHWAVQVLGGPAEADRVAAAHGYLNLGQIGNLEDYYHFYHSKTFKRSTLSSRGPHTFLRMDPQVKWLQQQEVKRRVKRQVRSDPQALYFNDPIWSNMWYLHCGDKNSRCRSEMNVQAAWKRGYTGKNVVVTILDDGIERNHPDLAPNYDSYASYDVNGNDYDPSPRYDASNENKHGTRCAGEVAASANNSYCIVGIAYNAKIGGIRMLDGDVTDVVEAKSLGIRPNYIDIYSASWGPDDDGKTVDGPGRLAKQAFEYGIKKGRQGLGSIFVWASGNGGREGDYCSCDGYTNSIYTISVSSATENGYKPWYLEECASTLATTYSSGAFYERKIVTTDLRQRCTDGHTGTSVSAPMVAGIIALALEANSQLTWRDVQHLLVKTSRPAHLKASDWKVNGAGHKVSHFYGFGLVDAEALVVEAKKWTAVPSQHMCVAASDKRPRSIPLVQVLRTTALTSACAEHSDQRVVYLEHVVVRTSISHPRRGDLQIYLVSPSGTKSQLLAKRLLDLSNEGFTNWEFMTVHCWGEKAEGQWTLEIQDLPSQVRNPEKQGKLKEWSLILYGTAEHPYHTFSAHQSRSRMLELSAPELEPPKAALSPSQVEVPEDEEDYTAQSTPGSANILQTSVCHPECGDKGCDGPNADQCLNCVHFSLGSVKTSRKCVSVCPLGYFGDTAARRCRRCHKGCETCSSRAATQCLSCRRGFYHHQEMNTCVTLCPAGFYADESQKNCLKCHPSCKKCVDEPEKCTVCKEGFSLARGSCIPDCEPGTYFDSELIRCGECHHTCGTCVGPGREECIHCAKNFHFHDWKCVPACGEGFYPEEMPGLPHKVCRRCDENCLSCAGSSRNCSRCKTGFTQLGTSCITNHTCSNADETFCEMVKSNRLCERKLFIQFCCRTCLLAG
The experiment in a line: Inhibition of recombinant human PACE4 expressed in S2 insect cells using pyroGlu-Arg-Thr-Lys-Arg-AMC peptide as substrate after 1 hr by spectrofluorometry. The procedure, abridged:
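Human recombinant PACE4 made in S2 insect cells and purified. Assay buffer 20 mM Bis-Tris pH 6.5, 1 mM CaCl2, 1.8 g/L BSA. Substrate 100 µM per well, inhibitors 0–10 µM, 2 units enzyme. Fluorescence (ex 370/em 460 nm) followed in real time for 1 h. Ki from IC50 by Cheng–Prusoff; duplicate or triplicate.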

The nature of data set [2]: Half life in human plasma by ion chromatogram-based analysis. The data set is classed as ADME, cell-free. In outline: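 Peptide at 50 µM was incubated at 37 °C in human serum from male AB plasma. At each time point, plasma was precipitated with MeOH containing Fmoc-Leu-OH internal standard, centrifuged and filtered. Samples were analysed by UPLC-MS. The peptide/standard ratio of total ion chromatogram peak area was expressed relative to 0 h.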

For data set [3], the system named is DU-145. Put plainly: Cytotoxicity against human DU145 cells assessed as effect on live cells >10 uM after 1.5 hrs by propidium iodide-staining based FACS analysis. It is filed as cell-based. To be noted: du-145, 1.5 h. In outline: (§1)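 DU145 cells (200 000 per well) exposed to peptides in serum-free medium for 1.5 h at 1, 10, 50 and 100 µM, or 1, 10, 15, 20, 30, 50, 100 µM for the dose-response set. Cells trypsinized, washed, resuspended in PBS, PI added (final 10 µg/mL), fluorescence read by flow cytometry; IC50(PI) from the dose-response curve; at least two independent experiments.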
Background: In flow cytometry, cells or beads pass a laser one at a time.

Data set [4] relates to DU-145. Put plainly: Antiproliferative activity against human DU145 cells after 72 hrs by MTT assay. The data set is classed as functional, cell-based. The note with it: DU-145, 72 h. In outline: (§2)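 MTT assay run 72 h. Seeding was ~1500 cells/well for DU145 and ~2500 cells/well for LNCaP, in RPMI 1640 with 5% FBS (DU145) or 10% FBS (LNCaP). Medium was changed after 24 h, then inhibitor added at 1–300 µM or 1–150 µM. MTT was added at 1 g/L final for 4 h and formazan dissolved in 2-propanol/HCl. Readings were relative to vehicle (water, 0.1% DMSO). IC50 was from at least two independent experiments.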
For orientation: Tetrazolium assays rely on reduction of a dye to a coloured formazan, in cell work by metabolically active cells.

Data set [5] concerns LNCaP. The experiment in a line: Antiproliferative activity against human LNCAP cells after 72 hrs by MTT assay. The data set is classed as functional, cell-based. In outline:
as §2

The species named for a further data set is Homo sapiens. The experiment in a line: Selectivity ratio of Ki for recombinant human furin to Ki for recombinant human PACE4. In outline: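 Ki values came from human recombinant enzymes expressed in S2 insect cells. Furin was assayed in 100 mM HEPES pH 7.5, 1 mM CaCl2, 1 mM β-mercaptoethanol and 1.8 g/L BSA. PACE4 was assayed in 20 mM Bis-Tris pH 6.5, 1 mM CaCl2 and 1.8 g/L BSA. Substrate was pERTKR-AMC at 100 µM, with inhibitor at 0–10 µM. Fluorescence (ex 370/em 460 nm) was read for 1 h, and Ki derived by Cheng-Prusoff.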

The target in a further data set is Furin (Homo sapiens, UniProt P09958). Put plainly: Inhibition of recombinant human furin expressed in S2 insect cells using pyroGlu-Arg-Thr-Lys-Arg-AMC peptide as substrate after 1 hr by spectrofluorometry. In outline:
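Furin was human recombinant from S2 insect cells, purified. Buffer 100 mM HEPES pH 7.5, 1 mM CaCl2, 1 mM β-mercaptoethanol, 1.8 g/L BSA. Substrate 100 µM per well, inhibitors 0–10 µM, 2 units enzyme. Real-time fluorescence (ex 370/em 460 nm) over 1 h. Ki by Cheng–Prusoff; duplicate or triplicate.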

In data set [6] the test system is LNCaP. Put plainly: Antitumor activity against human LNCAP cells xenografted in nu mouse assessed as reduction in tumor volume at 2 mg/kg/day, iv administered at 24 hr intervals. Also noted: scale not given: the % may be the effect or the level left. The data set is classed as functional. A general note: In xenograft studies the graft and the host belong to different species.

Data set [7] deals with LNCaP. Put plainly: Antitumor activity against human LNCAP cells xenografted in nu mouse assessed as reduction in serum prostate-specific antigen levels at 2 mg/kg/day, iv administered at 24 hr intervals. The data set is classed as functional. Also noted: scale not given: the % may be the effect or the level left.
Data set [8] can be described thus: Acute toxicity in iv dosed CD1 mouse measured within 5 mins post dose. It is filed as organism-based. To be noted: in vivo. The procedure, abridged: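 Healthy CD1 mice received a single intravenous dose, given at various dose levels, to locate the toxicity threshold as a maximum tolerated dose (MTD).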
Data set [9] concerns DU-145. The experiment in a line: Cytotoxicity against human DU145 cells assessed as effect on live cells up to 100 uM after 1.5 hrs by propidium iodide-staining based FACS analysis. The data set is classed as cell-based. The note with it: du-145, 1.5 h. In outline: as §1
Data set [10] relates to LNCaP. The experiment in a line: Antiproliferative activity against human LNCAP cells up to 300 uM after 72 hrs by MTT assay relative to control. It is filed as functional. The procedure, abridged: as §2

Where a SMILES comes first, the peptide text is derived from it. [ ]: non-standard residue; d: D form. The star is where a group is joined. NH(4-amidinobenzyl) = N=C(N)c1ccc(CN*)cc1

Sequence of Furin (P09958 whole entry): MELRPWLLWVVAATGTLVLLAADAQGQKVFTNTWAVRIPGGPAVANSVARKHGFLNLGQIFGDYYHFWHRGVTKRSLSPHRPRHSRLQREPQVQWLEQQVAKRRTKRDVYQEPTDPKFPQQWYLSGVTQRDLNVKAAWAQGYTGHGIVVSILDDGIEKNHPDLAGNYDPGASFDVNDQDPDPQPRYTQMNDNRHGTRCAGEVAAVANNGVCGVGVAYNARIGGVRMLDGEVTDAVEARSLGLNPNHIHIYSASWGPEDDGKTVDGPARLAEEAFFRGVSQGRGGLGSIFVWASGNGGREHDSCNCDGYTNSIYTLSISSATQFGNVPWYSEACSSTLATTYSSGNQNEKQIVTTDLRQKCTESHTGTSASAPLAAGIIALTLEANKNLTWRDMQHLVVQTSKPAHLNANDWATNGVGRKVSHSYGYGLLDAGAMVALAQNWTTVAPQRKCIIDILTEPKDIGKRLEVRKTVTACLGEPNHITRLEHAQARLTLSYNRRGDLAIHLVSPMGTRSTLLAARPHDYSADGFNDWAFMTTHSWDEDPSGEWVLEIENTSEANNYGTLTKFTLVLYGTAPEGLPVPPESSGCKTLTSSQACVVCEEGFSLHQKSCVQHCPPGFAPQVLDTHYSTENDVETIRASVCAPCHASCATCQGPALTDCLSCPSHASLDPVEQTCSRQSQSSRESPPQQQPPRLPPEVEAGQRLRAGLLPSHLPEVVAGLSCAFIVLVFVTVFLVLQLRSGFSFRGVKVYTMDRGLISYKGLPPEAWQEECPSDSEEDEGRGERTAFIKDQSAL

The Ki is the dissociation constant of the complex between target and ligand, obtained from inhibition or displacement. As a reminder, the half-life is the time in which the quantity being followed falls by half. By IC50 is commonly meant the concentration that inhibits the measured activity by half. With `CC(=O)N[C@H](CC(C)C)C(=O)N[C@@H](CC(C)C)C(=O)N[C@@H](CC(C)C)C(=O)N[C@@H](CC(C)C)C(=O)N[C@@H](CCCNC(=N)N)C(=O)N[C@H](C(=O)N[C@@H](CCCCN)C(=O)N[C@@H](CCCNC(=N)N)C(=O)NCCc1c[nH]c2ccccc12)C(C)C`, the Ki in data set [1] worked out at 0.07 µM; at Furin it was 0.28 µM. Also, the half-life in data set [2] is 0.8 h. In addition, the Activity result with DU-145 [3] is given as “Toxic”. Besides, the IC50 in the data set with DU-145 [4] came out at 14 µM; with LNCaP [5] it was 18 µM. In the data set listed under Homo sapiens, the Ratio Ki came out at 4.

In the case of `CC(=O)N[C@H](CC(C)C)C(=O)N[C@@H](CC(C)C)C(=O)N[C@@H](CC(C)C)C(=O)N[C@@H](CC(C)C)C(=O)N[C@@H](CCCNC(=N)N)C(=O)N[C@H](C(=O)N[C@@H](CCCCN)C(=O)NCc1ccc(C(=N)N)cc1)C(C)C` (Ac-[dL]LLLRVK-{NH(4-amidinobenzyl)}), the Activity with LNCaP [6] was found to be 60%; in the data set on LNCaP [7], 47%. This compound also showed an MTD at 5 min in data set [8] of 10 mg/kg. In data set [2], this compound showed a half-life of 1.7 h. Inhibition in the data set on LNCaP [5] was half-maximal at 45 µM (IC50). Besides, in the data set filed under Homo sapiens, the Ratio Ki was determined as 2.

Ac-LLLLRVKRR-NH2: the Ki is 0.16 µM in data set [1] and 2.5 µM on Furin. The Activity entry with DU-145 [9] was “Non-Toxic”; in the data set with LNCaP [10] it was <50%. The same compound had an IC50 in the data set on DU-145 [4] of 71 µM. In the data set listed under Homo sapiens, the Ratio Ki is 16.

On to Ac-LLLLRVKRW-NH2, for which the Ki in data set [1] came to 0.029 µM; at Furin it was 0.11 µM. For the same compound, the Activity entry in the data set with DU-145 [3] is “Toxic”. For the same compound, the IC50 in the data set on DU-145 [4] came to 25 µM; in the data set with LNCaP [5], 31 µM. Also, the Ratio Ki in the data set filed under Homo sapiens was found to be 4.

These data come from ChEMBL document CHEMBL4229560, “Increasing C-Terminal Hydrophobicity Improves the Cell Permeability and Antiproliferative Activity of PACE4 Inhibitors against Prostate Cancer Cell Lines” (J Med Chem, 2018).
